# Experimental data published in article PMC4059610 (Cell, 2014).
# Experiments:
# [1] = tested on: endogenous PCDH10/WRC interaction; assay: Co-immunoprecipitation of WRC; assay type: binding; conditions: 5 mM WIRS peptide, anti-WAVE1, mouse brain lysate, n = 7, p = 0.00003, Fig. 6B
# endogenous WRC = assay: GST-PCDH10 CT pull-down of endogenous WRC from mouse brain lysate; assay type: binding; conditions: 100 μM WIRS peptide, Fig. 6A
# Outline: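 Immobilized GST-PCDH10 cytoplasmic tail was incubated with mouse brain lysate on glutathione affinity beads. Competitor was buffer or 100 μM WIRS peptide, either wild type or T8A/F9A mutant. Beads were washed and bound proteins eluted with reduced glutathione. Retained endogenous WRC was detected by Western blot.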
# WRC / Arp2/3 complex = assay: Arp2/3-mediated pyrene-actin assembly assay; assay type: biochemical; conditions: minimal WIRS peptide; 100 nM WRC217, Fig. 5A
# [2] = tested on: 2MBP-ΔWRC / GST-hPCDH10 CT interaction; assay: Competition of 2MBP-ΔWRC pull-down of PCDH10 CT; assay type: binding, human; conditions: Fig. 1D
# Outline: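 Immobilized 2MBP-ΔWRC bait was mixed on affinity beads with a 5- to 10-fold excess of GST-tagged PCDH10 cytoplasmic tail prey, with wild-type WIRS peptide or T8A/F9A mutant peptide as competitor. After incubation and washing, bound proteins were eluted with maltose.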
# WRC (2MBP-ΔWRC) = assay: MBP pull-down by immobilized 2MBP-ΔWRC; assay type: binding, human; conditions: data not shown
# Outline: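 Bait was immobilized 2MBP-ΔWRC, either wild type or the AW form (R106A/G110W in Abi2). It was mixed on affinity beads with a 5- to 10-fold excess of GST-tagged receptor cytoplasmic tails, purified by glutathione affinity chromatography with or without ion exchange and size exclusion. Beads were incubated and washed, then eluted with maltose. Retained proteins were seen on Coomassie-stained gels.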
# WRC = conditions: ref Nakao et al., 2008, Tai et al., 2010 (PCDH10, PCDH19), Bernadskaya et al., 2012, Stavoe et al., 2012 (DCC), 2012 (ROBO1), Karpushev et al., 2011 (ENaC); cited from earlier work
substance,measurement,setting,value
WIRS peptide: peptide containing the conserved sequence RSFSTFGKE of PCDH10 (WRC interacting receptor sequence),Effect on co-immunoprecipitation of PCDH10 with WRC,[1],weakened
same,Blocking of GST-PCDH10 CT pull-down of endogenous WRC,endogenous WRC,completely blocked the interaction
same,Effect on Rac1 stimulation of WRC activity,WRC / Arp2/3 complex,had no effect on Rac1 stimulation
same,Blocking of PCDH10 CT binding to 2MBP-ΔWRC,[2],blocked this interaction
"FAT2: protocadherin FAT2, WIRS motif only found in human, mouse and chicken",Binding to WRC in vitro using its WIRS motif,WRC (2MBP-ΔWRC),binds the WRC in vitro using its WIRS motif
DCC: netrin receptor,"Previously shown interaction with the WRC, biochemical or genetic",WRC,previously shown to interact with the WRC biochemically or genetically
